Measured values gathered from unrelated publications.
Compare with care: the assays were run in different laboratories.
ST14: Suppressor of tumorigenicity 14 protein (ST14, Homo sapiens, UniProt Q9Y5Y6)
CDK2 with cyclin A2: Cyclin-dependent kinase 2, with cyclin A2 (CDK2, Homo sapiens, UniProt P24941)

SMILES	target	observed	mode	technique	concentration	endpoint	value
CC(C)(NC(=O)[C@H](Cc1cscn1)NC(=O)CCc1ccccc1)C(=O)N[C@@H](CCCNC(=N)N)C(=O)c1nc2ccccc2s1	ST14	enzyme activity	inhibitor		0.1 µM	remaining activity	4%
COc1cc(-c2cncc3c2CN(C)Cc2cc(N4CCNCC4)ccc2-3)cc(OC)c1OC	Dual specificity protein kinase CLK3 (CLK3, Homo sapiens, UniProt P49761)	enzyme activity	inhibitor		1 µM	remaining activity	103%
N=C(N)NCCC[C@H](NC(=O)[C@@H](CC1CCCCC1)NC(=O)[C@H](Cc1cscn1)NC(=O)CCc1ccccc1)C(=O)c1nc2ccccc2s1	ST14	enzyme activity	inhibitor		0.1 µM	remaining activity	95%
CC(=O)Nc1c(N)nc(SCC(=O)NN)[nH]c1=O	CDK2 with cyclin A2	enzyme activity	inhibitor		1 nM	inhibition	8.32%
N=C(N)NCCC[C@H](NC(=O)[C@H](Cc1ccccc1I)NC(=O)[C@H](Cc1cscn1)NC(=O)CCc1ccccc1)C(=O)c1nc2ccccc2s1	ST14	enzyme activity	inhibitor		0.1 µM	remaining activity	90%
C=CC(=O)N1CCC(COCC(=O)N2CCN(c3nc(-c4cnc(N)nc4C(F)F)nc(N4CCOC[C@@H]4C)n3)CC2)CC1	Protein kinase C eta type (PRKCH, Homo sapiens, UniProt P24723)	binding		competition with immobilised ligand	1 µM	remaining binding	100%
CNC(=O)c1cc(Oc2ccc(NC(=O)Nc3ccc(Cl)c(C(F)(F)F)c3)cc2)ccn1	CDK2 with cyclin A2	enzyme activity	inhibitor		200 pM	inhibition	12.3%
Cc1cc([C@@H](C)Nc2ccccc2C(=O)O)c2nc(N3CCC(F)(F)CC3)c(C#N)c(=O)n2c1	Cyclin-dependent kinase 2 (CDK2, Homo sapiens, UniProt P24941)	binding		competition with immobilised ligand	10 µM	remaining binding	98%
CC(=O)Nc1c(N)nc(SCC(=O)N/N=C/c2ccc([N+](=O)[O-])cc2)[nH]c1=O	CDK2 with cyclin A2	enzyme activity	inhibitor		10 nM	inhibition	15%
CNc1ncc2c(/C=C/C(=O)N3CCC(OC)CC3)nn(Cc3cccc(C(F)(F)F)c3)c2n1	Angiopoietin-1 receptor (TEK, Homo sapiens, UniProt Q02763)	enzyme activity	inhibitor	radiometric	1 µM	remaining activity	98%
